Results as given in ChEMBL document CHEMBL4177764 (J Med Chem, 2018).
Activity calls are given as the source filed them. No cut-off for these calls is given here.

Key:
[1] = system: KARPAS-299; assay: Antiproliferative activity against human KARPAS299 cells after 72 hrs by CellTiter-Glo luminescent cell viability assay; type: functional, cell-based
[2] = system: SU-DHL-1; assay: Antiproliferative activity against human SU-DHL1 cells after 72 hrs by CellTiter-Glo luminescent cell viability assay; type: functional, cell-based
[3] = biological target: T1, ALK tyrosine kinase receptor (Homo sapiens, UniProt Q9UM73); assay: Induction of ALK degradation in human KARPAS299 cells after 16 hrs by immunoblot method; type: cell-based
How it was run: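 H3122 and Karpas 299 cells were given a dose titration for 16 h. ALK and Aurora A were then read by immunoblot. DC50 was calculated from the titrations, two independent experiments.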
Target sequence in this assay (Q9UM73 whole entry): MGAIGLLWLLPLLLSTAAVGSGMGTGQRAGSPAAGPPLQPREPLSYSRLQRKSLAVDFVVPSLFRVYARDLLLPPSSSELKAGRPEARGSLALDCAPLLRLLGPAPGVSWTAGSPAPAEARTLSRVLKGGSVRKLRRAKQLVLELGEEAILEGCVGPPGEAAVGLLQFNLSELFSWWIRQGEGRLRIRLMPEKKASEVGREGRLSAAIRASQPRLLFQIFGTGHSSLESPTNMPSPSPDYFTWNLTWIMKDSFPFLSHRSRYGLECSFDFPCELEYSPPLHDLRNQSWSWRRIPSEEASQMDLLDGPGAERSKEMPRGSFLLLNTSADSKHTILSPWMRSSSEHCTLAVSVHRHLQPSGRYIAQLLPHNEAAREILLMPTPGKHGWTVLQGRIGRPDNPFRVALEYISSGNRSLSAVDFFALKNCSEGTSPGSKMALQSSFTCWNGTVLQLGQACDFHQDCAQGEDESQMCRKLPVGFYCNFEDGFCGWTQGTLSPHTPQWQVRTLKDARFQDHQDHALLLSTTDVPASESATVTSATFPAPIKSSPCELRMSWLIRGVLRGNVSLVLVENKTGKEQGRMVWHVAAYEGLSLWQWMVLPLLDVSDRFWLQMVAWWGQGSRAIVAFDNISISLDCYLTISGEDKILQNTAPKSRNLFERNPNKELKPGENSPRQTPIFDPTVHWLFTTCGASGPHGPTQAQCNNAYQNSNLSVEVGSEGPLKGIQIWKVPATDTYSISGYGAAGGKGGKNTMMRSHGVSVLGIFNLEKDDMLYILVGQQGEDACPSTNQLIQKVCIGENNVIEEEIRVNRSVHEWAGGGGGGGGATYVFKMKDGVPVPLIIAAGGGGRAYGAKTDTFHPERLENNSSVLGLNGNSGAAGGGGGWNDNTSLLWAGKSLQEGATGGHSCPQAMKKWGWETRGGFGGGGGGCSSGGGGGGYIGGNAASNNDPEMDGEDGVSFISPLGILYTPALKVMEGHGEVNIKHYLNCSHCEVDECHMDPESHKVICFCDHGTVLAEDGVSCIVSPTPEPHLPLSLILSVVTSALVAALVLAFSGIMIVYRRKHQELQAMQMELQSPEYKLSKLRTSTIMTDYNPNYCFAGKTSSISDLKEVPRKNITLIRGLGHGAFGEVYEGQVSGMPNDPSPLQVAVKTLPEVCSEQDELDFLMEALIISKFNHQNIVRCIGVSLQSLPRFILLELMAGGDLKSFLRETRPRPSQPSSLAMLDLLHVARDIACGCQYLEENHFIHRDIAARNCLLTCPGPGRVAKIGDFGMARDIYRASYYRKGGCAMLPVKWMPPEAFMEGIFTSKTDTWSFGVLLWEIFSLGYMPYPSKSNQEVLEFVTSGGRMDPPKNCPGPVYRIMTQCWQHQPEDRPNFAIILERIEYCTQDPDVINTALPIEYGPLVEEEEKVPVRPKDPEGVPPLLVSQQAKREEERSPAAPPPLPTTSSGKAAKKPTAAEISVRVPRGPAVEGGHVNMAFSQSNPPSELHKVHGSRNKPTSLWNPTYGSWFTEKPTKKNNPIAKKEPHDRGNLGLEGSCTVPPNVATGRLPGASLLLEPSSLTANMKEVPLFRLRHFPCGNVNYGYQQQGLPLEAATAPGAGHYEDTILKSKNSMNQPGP

[4] = biological target: T1, ALK tyrosine kinase receptor; assay: Induction of ALK degradation in human KARPAS299 cells at 250 nM after 8 hrs by immunoblot method; type: cell-based
Target sequence in this assay (Q9UM73 19-1620 limits assumed): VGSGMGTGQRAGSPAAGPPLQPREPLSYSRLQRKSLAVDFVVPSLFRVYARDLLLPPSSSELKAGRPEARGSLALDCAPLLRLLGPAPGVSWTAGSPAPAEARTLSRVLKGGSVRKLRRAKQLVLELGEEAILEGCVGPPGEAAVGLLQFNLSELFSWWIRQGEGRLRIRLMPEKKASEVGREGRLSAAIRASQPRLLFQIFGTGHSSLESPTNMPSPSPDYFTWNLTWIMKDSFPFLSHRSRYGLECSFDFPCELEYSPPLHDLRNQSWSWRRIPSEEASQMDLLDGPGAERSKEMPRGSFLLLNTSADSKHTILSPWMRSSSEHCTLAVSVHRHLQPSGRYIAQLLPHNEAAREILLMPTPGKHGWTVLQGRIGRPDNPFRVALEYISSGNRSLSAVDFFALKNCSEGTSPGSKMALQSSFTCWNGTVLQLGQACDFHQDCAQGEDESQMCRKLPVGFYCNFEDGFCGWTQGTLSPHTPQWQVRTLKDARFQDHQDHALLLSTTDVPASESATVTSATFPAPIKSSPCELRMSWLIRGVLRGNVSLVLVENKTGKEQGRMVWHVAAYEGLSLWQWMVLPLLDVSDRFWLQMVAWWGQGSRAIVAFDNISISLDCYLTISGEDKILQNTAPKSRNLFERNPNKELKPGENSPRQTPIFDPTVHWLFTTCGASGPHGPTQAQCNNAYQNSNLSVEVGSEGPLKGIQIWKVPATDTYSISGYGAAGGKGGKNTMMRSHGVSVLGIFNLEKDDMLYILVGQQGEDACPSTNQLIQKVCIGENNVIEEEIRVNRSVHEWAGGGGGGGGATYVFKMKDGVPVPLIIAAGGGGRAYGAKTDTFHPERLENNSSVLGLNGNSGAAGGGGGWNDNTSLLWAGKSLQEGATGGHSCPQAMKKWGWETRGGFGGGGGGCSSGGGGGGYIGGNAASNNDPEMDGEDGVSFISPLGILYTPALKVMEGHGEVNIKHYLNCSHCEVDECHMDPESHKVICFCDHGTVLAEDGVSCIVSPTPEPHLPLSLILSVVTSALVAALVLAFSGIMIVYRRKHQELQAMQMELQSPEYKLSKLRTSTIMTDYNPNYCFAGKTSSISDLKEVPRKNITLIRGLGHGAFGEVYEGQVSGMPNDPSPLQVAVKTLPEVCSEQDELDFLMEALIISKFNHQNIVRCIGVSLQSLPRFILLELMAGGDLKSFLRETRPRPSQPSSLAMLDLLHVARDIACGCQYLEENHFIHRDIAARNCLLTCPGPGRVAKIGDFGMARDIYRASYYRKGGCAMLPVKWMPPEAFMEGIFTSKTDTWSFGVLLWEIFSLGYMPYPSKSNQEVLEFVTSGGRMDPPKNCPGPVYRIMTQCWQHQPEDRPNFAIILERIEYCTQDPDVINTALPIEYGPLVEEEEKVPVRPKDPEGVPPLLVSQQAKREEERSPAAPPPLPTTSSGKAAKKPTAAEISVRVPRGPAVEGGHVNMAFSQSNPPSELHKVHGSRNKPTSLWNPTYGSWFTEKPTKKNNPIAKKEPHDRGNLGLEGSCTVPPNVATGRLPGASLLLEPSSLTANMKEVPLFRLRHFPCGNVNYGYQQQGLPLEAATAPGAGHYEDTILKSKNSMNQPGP

[5] = biological target: T1, ALK tyrosine kinase receptor; assay: Induction of ALK degradation in human KARPAS299 cells at 250 nM after 16 hrs in presence of proteasome inhibitor carfilzomib by immunoblot method; type: cell-based
Target sequence in this assay (Q9UM73 19-1620 limits assumed): as above

[6] = biological target: T2, Aurora kinase A (Homo sapiens) (UniProt O14965); assay: Induction of aurora A degradation in human KARPAS299 cells at 250 nM after 16 hrs in presence of proteasome inhibitor carfilzomib by immunoblot method; type: cell-based
T2 sequence (whole entry): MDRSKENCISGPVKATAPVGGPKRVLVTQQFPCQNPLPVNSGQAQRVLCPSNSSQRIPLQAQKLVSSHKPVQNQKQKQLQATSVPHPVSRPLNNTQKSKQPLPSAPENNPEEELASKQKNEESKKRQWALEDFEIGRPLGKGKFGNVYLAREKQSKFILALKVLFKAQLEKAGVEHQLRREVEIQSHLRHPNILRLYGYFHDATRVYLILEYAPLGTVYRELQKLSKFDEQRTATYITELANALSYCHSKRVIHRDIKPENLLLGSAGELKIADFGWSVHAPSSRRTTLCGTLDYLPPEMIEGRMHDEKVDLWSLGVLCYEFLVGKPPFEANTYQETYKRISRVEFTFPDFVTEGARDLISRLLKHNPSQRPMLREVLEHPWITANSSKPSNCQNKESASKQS

[7] = biological target: T2, Aurora kinase A (Homo sapiens); assay: Induction of aurora A degradation in human KARPAS299 cells at 250 nM after 16 hrs in presence of […] inhibitor MLN4924 by immunoblot method; type: cell-based
[8] = biological target: T1, ALK tyrosine kinase receptor; assay: Induction of ALK degradation in human NCI-H3122 cells at 250 nM after 16 hrs in presence of pomalidomide by immunoblot method; type: cell-based
Target sequence in this assay (Q9UM73 19-1620 limits assumed): as the sequence (Q9UM73 19-1620 limits assumed) above

[9] = biological target: T1, ALK tyrosine kinase receptor; assay: Induction of ALK degradation in human KARPAS299 cells at 250 nM after 16 hrs in presence of ALK inhibitor TAE684 by immunoblot method; type: cell-based
Target sequence in this assay (Q9UM73 19-1620 limits assumed): as the sequence (Q9UM73 19-1620 limits assumed) above

[10] = system: SH-SY5Y; assay: Antiproliferative activity against human SH-SY5Y cells after 72 hrs by CellTiter-Glo luminescent cell viability assay; type: functional, cell-based
[11] = system: SH-SY5Y; assay: Antiproliferative activity against human SH-SY5Y cells after 72 hrs in presence of ABCB1 inhibitor tariquidar by CellTiter-Glo luminescent cell viability assay; type: functional, cell-based
[12] = species on record: Homo sapiens; assay: Antiproliferative activity against human CHLA20 cells after 72 hrs in presence of ABCB1 shRNA by CellTiter-Glo luminescent cell viability assay; type: functional, cell-based
[13] = biological target: T1, ALK tyrosine kinase receptor; assay: Induction of ALK degradation in human CHLA20 cells at 100 nM after 16 hrs in presence of ABCB1 shRNA by immunoblot method; type: cell-based
Target sequence in this assay (Q9UM73 19-1620 limits assumed): as the sequence (Q9UM73 19-1620 limits assumed) above

[14] = biological target: T1, ALK tyrosine kinase receptor; assay: Induction of ALK degradation in human Kelly cells after 16 hrs by immunoblot method; type: cell-based
How it was run: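 Kelly neuroblastoma cells (ABCB1-low) were given a 16 hr dose titration. ALK and Aurora A were then read by western blot. DC50 was determined from two independent experiments.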
Target sequence in this assay (Q9UM73 whole entry): as the sequence (Q9UM73 whole entry) above

[15] = biological target: T1, ALK tyrosine kinase receptor; assay: Induction of ALK degradation in human CHLA20 cells at 100 nM after 4 hrs in presence of ABCB1 inhibitor tariquidar by immunoblot method; type: cell-based
How it was run: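 CHLA20 cells were co-treated with 125 nM tariquidar, then treated with 100 nM compound over a time course. ALK was read by immunoblot.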
Target sequence in this assay (Q9UM73 19-1620 limits assumed): as the sequence (Q9UM73 19-1620 limits assumed) above

[16] = biological target: T2, Aurora kinase A (Homo sapiens); assay: Induction of aurora A degradation in human CHLA20 cells at 100 nM after 16 hrs in presence of proteasome inhibitor carfilzomib and ABCB1 inhibitor tariquidar by immunoblot method; type: cell-based
How it was run: (§1)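 Cells were pre-treated for 2 h with DMSO, carfilzomib, MLN4924 or pomalidomide, then treated with compound for 16 h, with immunoblot read-out. CHLA20 cells also received 125 nM tariquidar throughout.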

[17] = biological target: T2, Aurora kinase A (Homo sapiens); assay: Induction of aurora A degradation in human Kelly cells at 100 nM after 16 hrs in presence of […] inhibitor MLN4924 by immunoblot method; type: cell-based; how it was run: as §1
[18] = biological target: T2, Aurora kinase A (Homo sapiens); assay: Induction of aurora A degradation in human CHLA20 cells at 100 nM after 16 hrs in presence of […] inhibitor MLN4924 and ABCB1 inhibitor tariquidar by immunoblot method; type: cell-based; how it was run: as §1
[19] = biological target: T2, Aurora kinase A (Homo sapiens); assay: Induction of aurora A degradation in human CHLA20 cells at 100 nM after 16 hrs in presence of pomalidomide and ABCB1 inhibitor tariquidar by immunoblot method; type: cell-based; how it was run: as §1
[20] = biological target: T1, ALK tyrosine kinase receptor; assay: Induction of ALK degradation in human CHLA20 cells at 100 nM after 16 hrs in presence of ALK inhibitor TAE684 and ABCB1 inhibitor tariquidar by immunoblot method; type: cell-based
How it was run: (§2)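 CHLA20 cells were kept with 125 nM tariquidar and pre-treated for 2 h with DMSO, carfilzomib, MLN4924, pomalidomide, TAE684 or LDK378. A 16 h degrader treatment followed, with immunoblot readout of ALK.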

[21] = biological target: T1, ALK tyrosine kinase receptor; assay: Induction of ALK degradation in human Kelly cells at 100 nM after 16 hrs in presence of ALK inhibitor LDK378 by immunoblot method; type: cell-based
How it was run: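 Kelly cells were pre-treated for 2 h with DMSO, carfilzomib, MLN4924, pomalidomide, TAE684 or LDK378. Degrader treatment followed for 16 h, and ALK was read by immunoblot.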

[22] = biological target: T1, ALK tyrosine kinase receptor; assay: Induction of ALK degradation in human CHLA20 cells at 100 nM after 16 hrs in presence of ALK inhibitor LDK378 and ABCB1 inhibitor tariquidar by immunoblot method; type: cell-based; how it was run: as §2
[23] = biological target: Focal adhesion kinase 1 (Homo sapiens) (UniProt Q05397); assay: Induction of PTK2 degradation in human KARPAS299 cells at 0.01 to 1 uM after 16 hrs by immunoblot method; type: cell-based
[24] = biological target: Tyrosine-protein kinase Fer (Homo sapiens) (UniProt P16591); assay: Induction of FER degradation in human Kelly cells at 10 to 160 nM after 16 hrs by immunoblot method; type: cell-based
[25] = biological target: Focal adhesion kinase 1 (Homo sapiens) (UniProt Q05397); assay: Induction of PTK2 degradation in human NCI-H3122 cells at 250 nM measured over 2 to 16 hrs by immunoblot method; type: cell-based
[26] = biological target: Focal adhesion kinase 1 (Homo sapiens) (UniProt Q05397); assay: Induction of PTK2 degradation in human Kelly cells at 100 nM measured over 2 to 16 hrs by immunoblot method; type: cell-based
[27] = biological target: Ribosomal protein S6 kinase alpha-1 (Homo sapiens) (UniProt Q15418); assay: Induction of RPS6KA1 degradation in human Kelly cells at 100 nM measured over 2 to 16 hrs by immunoblot method; type: cell-based
[28] = biological target: T2, Aurora kinase A (Homo sapiens); assay: Induction of aurora A degradation in human Kelly cells at 100 nM measured over 2 to 16 hrs by immunoblot method; type: cell-based
How it was run: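 Kelly cells were given 100 nM compound for varying times, and lysates were immunoblotted for Aurora A.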

Sequence of Focal adhesion kinase 1 (Homo sapiens) (Q05397 2-1052 limits assumed): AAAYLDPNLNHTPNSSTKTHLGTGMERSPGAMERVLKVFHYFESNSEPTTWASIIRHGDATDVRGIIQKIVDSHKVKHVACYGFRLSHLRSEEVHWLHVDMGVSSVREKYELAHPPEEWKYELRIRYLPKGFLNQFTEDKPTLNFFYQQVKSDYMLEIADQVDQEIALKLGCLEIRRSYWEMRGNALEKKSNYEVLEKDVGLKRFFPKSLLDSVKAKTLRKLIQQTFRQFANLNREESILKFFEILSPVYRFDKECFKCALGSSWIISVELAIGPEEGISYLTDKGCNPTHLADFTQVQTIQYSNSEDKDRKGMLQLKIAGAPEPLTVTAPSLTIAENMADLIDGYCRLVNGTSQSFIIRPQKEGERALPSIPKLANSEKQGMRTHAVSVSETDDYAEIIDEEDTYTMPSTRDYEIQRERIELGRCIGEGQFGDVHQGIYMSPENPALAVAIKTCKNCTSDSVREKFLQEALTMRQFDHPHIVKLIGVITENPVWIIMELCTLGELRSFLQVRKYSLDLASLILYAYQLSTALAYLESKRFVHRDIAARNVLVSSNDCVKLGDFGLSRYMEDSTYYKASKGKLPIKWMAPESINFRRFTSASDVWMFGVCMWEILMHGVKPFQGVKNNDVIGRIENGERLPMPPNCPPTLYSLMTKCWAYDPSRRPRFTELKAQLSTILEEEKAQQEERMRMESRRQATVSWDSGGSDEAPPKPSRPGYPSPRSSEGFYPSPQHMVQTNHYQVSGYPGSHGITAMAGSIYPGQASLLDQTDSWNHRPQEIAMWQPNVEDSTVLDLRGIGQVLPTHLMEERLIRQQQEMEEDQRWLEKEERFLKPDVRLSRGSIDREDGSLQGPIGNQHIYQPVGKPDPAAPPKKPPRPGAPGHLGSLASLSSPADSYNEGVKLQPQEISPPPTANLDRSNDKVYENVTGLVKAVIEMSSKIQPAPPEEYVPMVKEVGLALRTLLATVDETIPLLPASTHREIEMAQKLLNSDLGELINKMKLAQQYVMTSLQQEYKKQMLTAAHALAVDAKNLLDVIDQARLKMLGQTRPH

## COc1cc(N2CCN(CCOCCOCCNC(=O)CNc3cccc4c3C(=O)N(C3CCC(=O)NC3=O)C4=O)CC2)ccc1Nc1ncc(Cl)c(Nc2ccccc2S(=O)(=O)C(C)C)n1 (stereo unspecified)
[1]
  Activity: Active
[2]
  Activity: Active
[3]
  DC50: 0.18 µM
[4]
  Activity: Active
[5]
  Activity: inactive
[6]
  Activity: inactive
[7]
  Activity: inactive
[8]
  Activity: inactive
[9]
  Activity: inactive
[10]
  Activity: inactive
[11]
  Activity: Active
[12]
  Activity: Active
[13]
  Activity: Active
[14]
  DC50: 0.05 µM
[15]
  Activity: Active
[16]
  Activity: inactive
[17]
  Activity: inactive
[18]
  Activity: inactive
[19]
  Activity: inactive
[20]
  Activity: inactive
[21]
  Activity: inactive
[22]
  Activity: inactive
[23]
  Activity: Active
[24]
  Activity: Active
[25]
  Activity: Active
[26]
  Activity: Active
[27]
  Activity: Active
[28]
  Activity: Active

## Cc1cc(Nc2ncc(Cl)c(Nc3ccccc3S(=O)(=O)C(C)C)n2)c(OC(C)C)cc1C1CCN(CCOCCOCCNC(=O)CNc2cccc3c2C(=O)N(C2CCC(=O)NC2=O)C3=O)CC1 (stereo unspecified)
[1]
  Activity: Active
[2]
  Activity: Active
[3]
  DC50: 0.04 µM
[4]
  Activity: Active
[5]
  Activity: inactive
[6]
  Activity: inactive
[7]
  Activity: inactive
[8]
  Activity: inactive
[9]
  Activity: inactive
[10]
  Activity: inactive
[11]
  Activity: Active
[12]
  Activity: Active
[13]
  Activity: Active
[14]
  DC50: 0.05 µM
[15]
  Activity: Active
[16]
  Activity: inactive
[17]
  Activity: inactive
[18]
  Activity: inactive
[19]
  Activity: inactive
[20]
  Activity: inactive
[21]
  Activity: inactive
[22]
  Activity: inactive
[23]
  Activity: Active
[24]
  Activity: Active
[25]
  Activity: Active
[26]
  Activity: Active
[27]
  Activity: Active
[28]
  Activity: Active
